SUMO1-SIM PPI = SUMO1-SIM interaction modulation | P63165 | SUMO1 binding to a labelled peptide, TR-FRET, 1 h | inhibition, % at 20 µM | actives 0.33% (n = 360,000); in the data active = inhibition above about 37%
DNMT1 block = inhibitors of human DNMT1 | DNMT1 molecular beacon, Hinp1I cleavage, fluorescence | inhibition (reported as % activation of signal), % at 10 µM | actives 0.83% (n = 360,000); in the data active = inhibition above about 50%
MT1-MMP act inh = blocks activation of human MT1-MMP; P50281; HT1080 RFP-PRO-GFP cells, GFP/RFP ratio fluorescence, overnight; percent of plate control window, DMSO zero; GFP/RFP ratio change, % at 20 µM; actives 0.061% (n = 360,000); AID 651647;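 active = GFP/RFP ratio change of at least 30% with cell ATP level not reduced by more than half and red fluorescence within 50% of control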
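system = RFP-PRO-GFP reporter HT1080 cells | dosing = 20 µM single dose, 1% DMSO | timing = overnight cell settling, then overnight compound exposure, 37 °C, 5% CO2 | read-out basis = GFP/RFP fluorescence ratio | controls = DMSO and RFP-L50D-GFP cell wells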
CSN inh = CSN deneddylation inhibition; Purified CSN, SCF-Nedd8-OG deneddylation, fluorescence polarization; actives 0.38% (n = 360,000); inhibition, % at 12.5 µM; AID 651999;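 active = pattern-corrected inhibition above about 35%, with an unprinted fluorescence ratio check between 0.5 and 1.5, limit read from the data, passing the limit was not always enough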
Target sequence (Q92905 whole entry, looked up, one chain of several): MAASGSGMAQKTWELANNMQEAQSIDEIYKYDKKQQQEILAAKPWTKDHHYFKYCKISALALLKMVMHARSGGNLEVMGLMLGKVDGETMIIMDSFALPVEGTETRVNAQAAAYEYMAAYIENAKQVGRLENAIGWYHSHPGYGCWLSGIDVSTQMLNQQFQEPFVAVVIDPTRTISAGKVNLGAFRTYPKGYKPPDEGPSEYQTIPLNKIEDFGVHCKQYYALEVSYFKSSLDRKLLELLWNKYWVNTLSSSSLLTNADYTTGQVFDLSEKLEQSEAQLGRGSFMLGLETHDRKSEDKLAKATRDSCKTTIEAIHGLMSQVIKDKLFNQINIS
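Detection – fluorescence polarization · System – HEK293T-derived human Csn5 enzyme · Controls – substrate-only high control, full reaction low control · Timing – 90 min, room temperature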
Rpn11 inh = blocks the human proteasome subunit Rpn11; O00487; human 26S proteasome, Ub4-pepOG fluorescence polarization; 20S core pre-blocked with epoxomicin; inhibition, % at 20 µM; actives 0.59% (n = 360,000); AID 588493;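 active = inhibition at 20 µM, scaled to each plate's controls, above about 33%, limit read from the data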
Target sequence (O00487 whole entry, looked up): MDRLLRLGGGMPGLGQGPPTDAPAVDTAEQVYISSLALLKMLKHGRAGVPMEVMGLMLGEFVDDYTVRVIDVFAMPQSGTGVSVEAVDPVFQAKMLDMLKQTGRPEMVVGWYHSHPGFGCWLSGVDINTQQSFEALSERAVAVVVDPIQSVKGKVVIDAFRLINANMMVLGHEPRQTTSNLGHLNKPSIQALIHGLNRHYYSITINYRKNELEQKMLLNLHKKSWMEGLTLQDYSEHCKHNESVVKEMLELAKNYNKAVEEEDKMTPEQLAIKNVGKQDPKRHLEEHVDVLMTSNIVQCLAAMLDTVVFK
SKN-1 inh = inhibitors of C. elegans SKN-1; C. elegans VP596 Pgst-4::GFP/RFP ratio, acrylamide-induced, 24 h; inhibition, % at 21.8 µM; actives 0.49% (n = 360,000); AID 624304;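 active = interference check ratio from 0.5 to 1.5 plus GFP to RFP signal ratio inhibition reaching or exceeding a fixed threshold, cut at about 30% in these data, passing the limit was not always enough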
Rpn11 confirm = confirmation of human proteasome Rpn11 inhibitors | shares compounds with Rpn11 inh | actives 29% (n = 1,900) | AID 602318 | inhibition, % at 20 µM | purified human 26S proteasome, Ub4-pepOG fluorescence polarization; proteasome pretreated with epoxomicin
MMP-2 inh = counter-screen for RPN11 inhibitors: inhibition of human MMP-2 | shares compounds with Rpn11 inh | recombinant MMP-2, FRET peptide cleavage fluorescence | inhibition, % at 20 µM | actives 4% (n = 1,900) | AID 602330;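 note: human MMP-2 activated beforehand with APMA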
Thrombin inh = counter-screen for RPN11 inhibitors: inhibition of bovine thrombin. actives 13% (n = 1,900). bovine thrombin cleavage of Ub4-pepOG, fluorescence polarization. AID 602333. inhibition, % at 20 µM. shares compounds with Rpn11 inh;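 active = mean inhibition at least 40% at 20 µM, or signal 3 deviations below plate average, so some actives read negative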
Numbers stand for hits; – = inactive; · = not tested or not shown. Only some compounds are listed: those with a hit (about 2.3% of all), similar ones and a draw of the others. Cut-off read from the data, not from the text of the source, unless noted: active = inhibition above about 40%; inactive = the rest.

SMILES	SUMO1-SIM PPI	DNMT1 block	MT1-MMP act inh	CSN inh	Rpn11 inh	SKN-1 inh	Rpn11 confirm	MMP-2 inh	Thrombin inh
CCn1c(C)cc(/C=C2/SC(=S)N(CC(=O)O)C2=O)c1C	–	–	–	–	52	–	97	–	63
CCOC(=O)c1[nH]c(CSc2nnnn2-c2ccccc2C)c(C(=O)OCC)c1C	–	–	–	–	62.5	–	–	–	–
CC1(C(=O)NS(=O)(=O)c2ccccc2C(F)(F)F)CCN1C(=O)CCC1CCCC1 (stereo not drawn)	–	–	–	–	–	–	·	·	·
Cc1[nH]c2ccccc2c1/C=N/NC(=O)c1cccc([N+](=O)[O-])c1	–	–	–	–	–	–	·	·	·
COc1ccc(OC)c(Nc2nc3nonc3nc2N2CCCC(C)C2)c1 (stereo not drawn)	–	–	–	–	62	–	–	–	–
CCNC(=O)C[C@@H]1CC[C@H]2[C@@H](COC[C@H](O)CN2C(=O)C2CC2)O1	–	·	–	–	·	–	·	·	·
O=C1NC[C@@H](CCCCN2C[C@H](Cc3ccc(O)cc3)N(Cc3ccccc3)C(=O)C2=O)N(CC2CCCCC2)C1=O	–	·	–	–	·	–	·	·	·
Cc1cc(C)c(C(=O)/C=C/c2cccs2)c(=O)[nH]1	–	–	–	–	44.6	–	–	–	–
COc1ccc(CCn2c(=N)c(C(=O)NC3CCCC3)cc3c(=O)n4ccccc4nc32)cc1OC	–	–	–	–	42	–	–	–	–
O=C(NCc1ccc(Cl)c(Cl)c1)c1cc(C2CCCCN2C(=O)c2ccccn2)on1 (stereo not drawn)	–	–	–	–	–	–	·	·	·
COc1ccc(C(=O)/C(C#N)=N/Nc2ccc([N+](=O)[O-])cc2)cc1	–	–	–	–	33.7	–	–	–	–
COc1ccc(-c2csc(C(C)(O)c3cccnc3)n2)cc1 (stereo not drawn)	–	–	–	–	–	–	·	·	·
Cc1cc(C)c(NC(=O)COC(=O)c2ccc([N+](=O)[O-])s2)c(C)c1	–	–	–	–	–	–	·	·	·
C=CCNc1nc(-c2sc(NC(=O)C(C)(C)C)nc2C)c(-n2cc(-c3ccccc3)nn2)s1	–	·	–	–	·	–	·	·	·
Cc1cc(NC(=O)CCC(=O)N(c2ccccc2)C(C(=O)NC2CCCC2)c2ccccc2)no1 (stereo not drawn)	–	–	–	–	43.9	–	–	–	–
COc1ccc(-c2[nH]c(-c3ccc(SC)cc3)nc2SCC(=O)Nc2nccs2)cc1	–	–	–	–	71	–	87	–	63
CC1(Cc2ccc(Cl)s2)C(=O)Nc2c(Cl)ccc(Cl)c21 (stereo not drawn)	–	–	–	–	–	–	·	·	·
COc1cc(/C=C2\SC(=Nc3ccc(O)cc3)NC2=O)cc(OC)c1O	–	–	–	–	45.1	–	–	–	–
OC(c1ccccc1)(c1ccccc1)C1CCN(CCCOc2ccc3c(c2)CCCC3)CC1	–	·	–	–	·	–	·	·	·
Cc1ccc(NC2=C/C(=N\S(=O)(=O)c3cccs3)c3ccccc3C2=O)c(C)c1	–	–	–	–	–	–	·	·	·
CNC(=O)COC(=O)c1cc2c(C)nn(-c3ccc(F)cc3)c2s1	–	–	–	–	–	–	·	·	·
N#CCC(=O)Nc1ccc(C(=O)OCC(=O)NC(=O)NCc2ccco2)cc1	–	–	–	36	45	–	–	41	–
CC(=O)c1ccc(OC2(C)CCN(CCOc3ccc(C)cc3)C2)cc1 (stereo not drawn)	–	–	–	–	–	–	·	·	·
Cc1ccc(C)c(OCC(=O)NNC(=O)c2ccc(NC(=O)C3CC3)cc2)c1	–	–	–	–	–	–	·	·	·
Cc1noc(C)c1S(=O)(=O)NC(=O)C1(C)CCN1C(=O)Cc1ccc(-c2ccccc2)cc1 (stereo not drawn)	–	–	–	–	–	–	·	·	·
SMILES	SUMO1-SIM PPI	DNMT1 block	MT1-MMP act inh	CSN inh	Rpn11 inh	SKN-1 inh	Rpn11 confirm	MMP-2 inh	Thrombin inh
CCOC(=O)C1=C(N)n2c(s/c(=C\c3cccnc3)c2=O)=C(C(=O)OC)C1c1cccnc1 (stereo not drawn)	–	–	–	67	35	–	–	–	–
COc1ccc(Nc2nc(-c3cccs3)cs2)c(OC)c1	–	–	–	–	30	–	–	–	–
CN1/C(=C\C(=S)NC(=O)c2ccccc2Cl)C(C)(C)c2ccccc21	–	–	–	–	86.5	–	–	42.4	–
COC(=O)C1=CN(c2ccc(OC)cc2OC)C(N)=C(C#N)C1c1ccccc1F (stereo not drawn)	–	·	–	–	·	–	·	·	·
O=C(N/N=C/c1ccco1)c1ccc(NC(=O)c2ccc(Cl)cc2)cc1	–	–	–	–	43	–	–	–	–
COc1ccccc1/C=C1\SC(=S)N(Nc2nc(C)cc(C)n2)C1=O	–	–	–	–	–	–	·	·	·
Cc1ccc(C)c(NC(=O)C(OC(=O)c2ccc(NC(=O)CC#N)cc2)c2ccccc2)c1 (stereo not drawn)	–	–	–	–	–	–	·	·	·
C#CCOc1ccc(C2C(C#N)=C(N)Oc3cc(O)ccc32)cc1 (stereo not drawn)	–	–	–	–	52	–	–	–	–
C[C@H]1CN([C@@H](C)CO)S(=O)(=O)c2ccc(/C=C/c3ccccc3)cc2O[C@H]1CN(C)C(=O)NC1CCCCC1	–	–	–	–	–	–	·	·	·
COCCOC(=O)C1=C(C)NC(=O)NC1c1ccc(-c2cc(Cl)ccc2Cl)o1 (stereo not drawn)	–	–	–	–	46	–	–	–	–
O=C1N=C(N2CCCCC2)S/C1=C\c1ccc(Br)cc1	–	–	–	–	–	–	·	·	·
O=[N+]([O-])c1ccc(-c2ccc(/C=N/Nc3nc(N4CCCCC4)nc(N4CCCCC4)n3)o2)cc1	–	–	–	–	58	–	–	–	–
CSc1ccc(C(O)c2ncc(-c3ccc(F)cc3)[nH]2)cc1 (stereo not drawn)	–	–	–	–	–	–	·	·	·
N#Cc1ccc(-c2cccc3nccn23)cc1	–	–	–	–	–	–	·	·	·
Cc1ccc(NC2=CC(=O)C(=O)c3ccccc32)cc1	–	–	–	–	–	–	·	·	·
CCOC(=O)[C@]12CCCC=C1N(Cc1ccco1)C(=O)[C@H](CC(=O)NCc1cccc(C(F)(F)F)c1)C2	–	·	–	–	·	–	·	·	·
COc1cc(/C=C(\C#N)C(=O)N2CCc3ccccc32)ccc1O	–	–	–	–	81	–	–	–	–
CCC1CCCCN1c1ccc([N+](=O)[O-])cc1/C=N/NC(=O)Cn1c2ccccc2c(=O)c2ccccc21 (stereo not drawn)	–	–	–	–	36	–	–	–	–
Cc1c(C(=O)NCc2cccc(C(F)(F)F)c2)sc(=O)n1Cc1ccccc1F	–	–	–	–	–	–	·	·	·

Compound activity (PubChem BioAssay)
